Screens (PubChem)
In the library only some 4% were active in any assay of this set; here they are far more common.
OX1R antag-1: OX1R (human) antagonism; inhibition, % at 6.6 µM; actives 1.8% (n = 330,000); OX1R-expressing cells, FRET antagonist read-out; AID 485270; in the data active = inhibition mostly above about 38%, no sharp cut-off; inactive = mostly below about 40%
Target sequence (O43613 whole entry, looked up): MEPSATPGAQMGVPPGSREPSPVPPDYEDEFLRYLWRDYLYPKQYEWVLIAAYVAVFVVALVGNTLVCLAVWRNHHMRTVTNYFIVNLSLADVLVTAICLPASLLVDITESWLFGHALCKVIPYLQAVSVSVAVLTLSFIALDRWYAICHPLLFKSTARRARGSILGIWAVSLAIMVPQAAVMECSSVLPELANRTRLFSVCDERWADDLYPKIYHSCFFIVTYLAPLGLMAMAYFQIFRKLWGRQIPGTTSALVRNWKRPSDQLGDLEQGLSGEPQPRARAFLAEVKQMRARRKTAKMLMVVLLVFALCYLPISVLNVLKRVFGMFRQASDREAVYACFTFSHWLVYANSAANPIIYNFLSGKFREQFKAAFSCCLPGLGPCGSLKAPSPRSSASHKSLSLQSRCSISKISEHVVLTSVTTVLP
TAAR1 antag: human TAAR1 antagonism; Q96RJ0; CHO RD-HGA16 TAAR1, Fluo-8 calcium fluorescence, antagonist; inhibition, % at 3 µM; actives 1.5% (n = 360,000); AID 624466;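 active = inhibition above a per-plate cutoff, the mean inhibition of test compounds on that plate plus 3 SD, cut at about 49% in these data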
Target sequence (Q96RJ0 whole entry, looked up): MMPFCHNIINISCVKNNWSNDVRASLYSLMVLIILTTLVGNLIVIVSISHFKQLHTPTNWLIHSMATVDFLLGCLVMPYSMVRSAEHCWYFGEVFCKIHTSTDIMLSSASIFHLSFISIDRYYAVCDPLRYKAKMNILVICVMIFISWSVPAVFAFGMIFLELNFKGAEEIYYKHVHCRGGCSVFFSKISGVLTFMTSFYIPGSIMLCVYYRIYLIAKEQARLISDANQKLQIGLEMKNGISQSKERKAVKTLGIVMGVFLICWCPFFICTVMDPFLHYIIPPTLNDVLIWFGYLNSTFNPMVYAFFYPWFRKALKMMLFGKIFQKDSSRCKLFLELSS
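Assay system: RD-HGA16 CHO cells with stable hTAAR1 and Gα16 / Reagent: EC80 β-phenethylamine stimulus / Doses: 3 µM, single point / Timing: dye loading 75 min at 37 °C, then 30 min room temperature / Measured by: Fluo-8 intracellular calcium dye fluorescence, real-time kinetic reads / Controls: vehicle wells and EC80 agonist wells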
CHO parental Ca: counter-screen for OX1R antagonists: effect in parental CHO cells. inhibition, % at 5.6 µM. parental CHO-K1, ATP-induced calcium, Fluo-8 fluorescence. actives 0.63% (n = 330,000);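 active = inhibition above that plate's mean sample inhibition plus 3 SD, cut at about 26% in these data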
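Test system: untransfected parental CHO cell line. Compound: one dose, 5.6 µM nominal. Detection: intracellular calcium via Fluo-8 no-wash fluorescent dye. Measure: % inhibition. Benchmarks: ATP-challenged DMSO wells low, unchallenged DMSO wells high.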
TAAR1 agonist: human TAAR1 agonism; Q96RJ0; CHO RD-HGA16 TAAR1, Fluo-8 calcium fluorescence; vehicle wells 0%, saturating PEA agonist 100%; activation, % at 3 µM; actives 0.99% (n = 360,000);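 active = activation above the mean activation of all test compounds in the run plus 3 SD, cut at about 38% in these data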
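Test system: RD-HGA16 (CHO) cells co-expressing Gα16 and hTAAR1 / Benchmarks: DMSO vehicle as 0%, PEA at EC100 as 100% / Repeats: no replicates (n 1) / Measure: % activation from peak over basal fluorescence ratio, DMSO-to-PEA scaled / Timing: 17-24 h plating, Fluo-8 75 min 37 °C, 30 min RT / Technique: kinetic Fluo-8 calcium fluorescence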
OX1R antag-2: blocks the human orexin 1 receptor. O43613. actives 0.43% (n = 330,000). CHO/OX1R cells, Fluo-8 calcium fluorescence, orexin A. inhibition, % at 5 µM;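 active = inhibition above its plate's threshold, mean inhibition of all tested compounds on the plate plus 3 SD, cut at about 37% in these data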
Each line names hits and unclear results; the compound was inactive in the other large screens.

O=C(Nc1cccnc1)c1ccccc1Cl	none
Cc1nc2c3ccccc3nc(NNC(=O)CCC(=O)N3CCN(c4ccccc4)CC3)n2n1	none
COc1ccccc1N1CCN(C(=O)c2ccc(COc3cccc4c3OC(C)(C)C4)cc2)CC1	TAAR1 antag 56
Oc1ccc(C(c2nnnn2C2CCCC2)N2CCc3ccccc3C2)cc1 (stereo not given)	TAAR1 antag 84, TAAR1 agonist 82
COc1ccc(N=Nc2ccc(O)c3ncccc23)cc1	CHO parental Ca 51
O=C(CNC(=O)c1ccccc1)N/N=C/c1ccc([N+](=O)[O-])s1	OX1R antag-1 47
Cc1ccc(C(=O)N2CCCCC2)cc1NC1=C(Cl)C(=O)N(Cc2ccccc2)C1=O	TAAR1 antag 50
Cc1ccc(Oc2ccc(S(=O)(=O)Nc3ccc(C(=O)O)cc3)cc2)cc1	none
O=C(Nc1ccc(N=Nc2ccccc2)cc1)c1ccccc1Cl	TAAR1 antag 49
O=C(O)/C=C/C(=O)Nc1ccc(Oc2ccccc2)cc1	none
Cc1cccc(NC(=O)Nc2c(C)n(C)n(-c3ccccc3)c2=O)c1C	none
COc1ccc(CC2(CO)CCN(CC3=Cc4cc(Cl)ccc4OC3)CC2)cc1	CHO parental Ca 63.7, OX1R antag-2 43.1
NNC(=O)c1cc(-c2ccc(N)cc2)nc2ccc(Br)cc12	none
Brc1cccc(-c2n[nH]c(-c3ccccc3)n2)c1	OX1R antag-1 71, CHO parental Ca 97, OX1R antag-2 63
Cc1ccc(NC(=O)CSc2nn(-c3ccccc3)c(=S)s2)cc1S(=O)(=O)N(C)C	TAAR1 antag 51
COc1ccccc1C(=O)NCCn1cc(SCC(=O)Nc2cc(C)on2)c2ccccc21	OX1R antag-1 41.6
O=C(COc1ccc2ccccc2c1Br)Nc1ccncc1	CHO parental Ca 41
COc1ccc(/C=N/OC/C(O)=C(\C#N)c2nc3ccccc3[nH]2)cc1OC	none
COc1ccc(OCC(=O)Nc2cccc(-c3nc4ccccc4o3)c2)cc1	TAAR1 antag 49
Cc1ccc(CN(C(=O)c2csnn2)C(C(=O)NC2CCCC2)c2ccco2)cc1 (stereo not given)	none
COc1cccc(CNC(=O)CSc2ccc(-c3cccs3)nn2)c1	OX1R antag-1 58
O=C(NCc1cccs1)c1cc(-c2ccc(O)cc2)on1	TAAR1 agonist 40.8
CN1C[C@@H]2[C@@H]3C(=O)N(Cc4ccccc4)C(=O)[C@@H]3[C@](Cc3ccccc3)(C1=O)N2C(=O)c1ccccc1	none (no result: OX1R antag-1, CHO parental Ca, OX1R antag-2)
Cc1cccc(-c2noc(CN(C(=O)c3ccc4c(c3)OCO4)C(C)C)n2)c1	OX1R antag-1 69
COc1cc(NC(=O)CCn2c(=S)[nH]c3ccccc3c2=O)cc(OC)c1OC	none (no result: OX1R antag-1, CHO parental Ca, OX1R antag-2)
O=[N+]([O-])c1ccc(S(=O)(=O)N2CCN(Cc3c[nH]c4ccccc34)CC2)cc1	OX1R antag-1 48.6
CCN(CC)S(=O)(=O)c1ccc(N2CCOCC2)c(NC(=O)c2cccc3c(=O)c(C)c(-c4ccccc4)oc23)c1	TAAR1 antag 54
COc1ccc(NC(=O)C2CC(c3ccccc3O)=NO2)cc1OC (stereo not given)	none
CCC(Oc1ccccc1)C(=O)Nc1nnc(S(=O)(=O)N2CCCC2)s1 (stereo not given)	none
Cc1cc(OCC(=O)OCC(=O)N2c3ccccc3NC(=O)C2(C)C)ccc1Cl	TAAR1 antag 70
COc1ccccc1OCC(=O)NNC(=O)C1CCN(c2ncnc3sc(C)c(C)c23)CC1	none
CCOC(=O)C1CCCN(CC(=O)c2ccc(F)cc2)C1 (stereo not given)	TAAR1 antag 54, TAAR1 agonist 57
CC(=O)N(C)c1ccc(N=Nc2c(C)[nH]n(C(N)=S)c2=O)cc1	OX1R antag-1 55.9
COc1ccc(/C=N\NC(=O)c2ccc(F)cc2)cc1COc1cc(F)ccc1[N+](=O)[O-]	TAAR1 antag 53 (no result: OX1R antag-1, CHO parental Ca, OX1R antag-2)
Cc1cc(Cl)c(S(=O)(=O)N2CCN(c3ccc(F)cc3)CC2)cc1OCC(=O)NC1CCCCC1	CHO parental Ca 58, OX1R antag-2 52
CC1CCCCC1NC(=O)C(Cc1ccccc1)NS(=O)(=O)c1cccs1 (stereo not given)	none
Cc1c(C(=O)O)c(O)cc2c1C(=O)c1c(O)c([C@@H]3O[C@H](CO)[C@@H](O)[C@H](O)[C@H]3O)c(O)c(O)c1C2=O	OX1R antag-1 70.7
Cc1ccc(CCNC(=O)C2CC(c3ccccc3[N+](=O)[O-])=NO2)cc1 (stereo not given)	none
Cc1ccccc1S(=O)(=O)N1[C@@H](c2ccccc2)C(C(=O)O)=CC[C@H]1c1ccc(Cl)cc1	OX1R antag-1 76.0
O=c1oc2ccc(C#CC3(O)CCCCC3)cc2cc1-n1cc(-c2ccccn2)nn1	TAAR1 antag 52
Cc1ccc(Nc2cc(C)nn2-c2nc(C)cc(=O)[nH]2)cc1	CHO parental Ca 55, OX1R antag-2 41 (no result: TAAR1 antag, TAAR1 agonist)
O=C(O)c1oc2ccccc2c1CSc1ccc(Cl)cc1	OX1R antag-1 63
Cc1cccc(NC(=O)Nc2cnccn2)c1	none
CCCCN(C(=O)CCC(=O)Nc1cc(C)on1)C(C(=O)NC1CCCC1)c1ccc(OCC)cc1 (stereo not given)	none
COC(=O)c1ccc(C(C(=O)NCc2ccccc2)N(Cc2cccs2)C(=O)c2cnccn2)cc1 (stereo not given)	none
CCn1cc(C(=O)O)c(=O)c2cc(F)c(N3CCN(C(=O)Nc4ccccc4)CC3)cc21	none
COc1ccc(C(=O)c2ccc(N(C)C)cc2)c(OC)c1	none
CC(C)C(=O)N1CCN(c2ccccc2NC(=O)c2cccc3ccccc23)CC1	none
COC(=O)[C@H](Cc1ccccc1)NC(=O)[C@H]1O[C@@H](n2cnc3c(=O)[nH]c(N)nc32)[C@H](O)[C@@H]1O	none (no result: OX1R antag-1, CHO parental Ca, OX1R antag-2)
O=C(CC[C@H]1O[C@@H](n2ccc(=O)[nH]c2=O)[C@H](O)[C@@H]1O)N[C@H](Cc1ccccc1)C(=O)NCc1ccccc1	none (no result: OX1R antag-1, CHO parental Ca, OX1R antag-2)
COc1ccc(-c2ccc3c(c2)S(=O)(=O)c2cccc(C(=O)N4CCN(C5CCCCC5)CC4)c2C3=O)cc1OC	TAAR1 antag 51.6
COc1ccccc1-c1cc2nc(C)cc(C)n2n1	OX1R antag-1 62
CCN(CC)CCNC(=O)c1ccc2c(c1NCCO)C(=O)c1ccccc1C2=O	OX1R antag-1 89
O=C1NC[C@H](CCCCN2C[C@H](Cc3ccc(O)cc3)N(CCc3ccccc3)C(=O)C2=O)N(Cc2ccccc2)C1=O	none (no result: OX1R antag-1, CHO parental Ca, OX1R antag-2)
Nc1[nH]c(=S)[nH]c(=O)c1-c1ccccc1	none
O=c1oc2ccc(Br)cc2cc1-c1nc2ccccc2o1	none
Cc1oc2c(c1C(=O)c1ccccc1)C(=O)C(=O)c1ccccc1-2	OX1R antag-1 active
